Drawing on the array DNA melting data of Ke et al. (doi:10.1101/2024.01.08.574731), this text covers folding enthalpy and Tm for 37 sequences.

The nature of series [1]: folding enthalpy; higher = less favourable; fluorescence melt of hairpins on a sequencing array, two-state fit. Particulars: sodium 0.088 M. A digest of the protocol:
(§1)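 On a sequenced MiSeq flow cell, library hairpins with annealed Cy3 and quencher oligos were imaged for Cy3 fluorescence in 2.5 °C steps up to 60 °C, in 50 mM Na-HEPES pH 8.0, 25 mM NaCl. Normalisation used pre-quench Cy3 and control constructs. Bootstrapped two-state fits gave melting temperature and folding enthalpy, combined by inverse variance across four replicates and with fitted temperatures raised by 9.35 °C to match UV melts.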

A short description of series [2]: melting temperature; fluorescence melt of hairpins on a sequencing array, two-state fit, raised by 9.35 °C to match UV melts. Particulars: sodium 0.088 M. Summed up:
as §1

As to GAGAATGGAAACATTCTC (((((((....))))))), in series [1], the folding enthalpy was -40.6 kcal/mol. In series [2], the Tm worked out at 54.7 °C.
In the case of GCTTCGCGAAAGCAGAGC (((..((....))..))), the folding enthalpy in series [1] was -18.2 kcal/mol. The Tm in series [2] amounted to 48.3 °C.
On the same counts, the results for GCACGCGAAAGCGATGC ((((((....))).))) are -21.3 kcal/mol and 65.2 °C.
With GCGACGCGAAAGCGCTGC ((..(((....)))..)), the folding enthalpy in series [1] was -17.5 kcal/mol. Also, in series [2], the Tm is 57.1 °C.
Consider GGACCCGGAAACGGACCC ((..(((....)))..)), for which the folding enthalpy in series [1] was -13.8 kcal/mol. In series [2], the Tm is 32.7 °C.
On the same counts, the results for GATCTCGATGAGATC ((((((...)))))) are -37.2 kcal/mol and 53 °C.
Take GGGTCGCGAAAGCGCCCC (((.(((....))).))): the folding enthalpy in series [1] was -18.6 kcal/mol. In series [2], the Tm is 66.8 °C.
On the same counts, the results for GTACTCGAAAGAGAGTAC ((((((....)))..))) are -29.4 kcal/mol and 46.8 °C.
GATCTACTCATAGATC ((((((....)))))): the folding enthalpy in series [1] was -35.5 kcal/mol. Besides, the Tm in series [2] stood at 41.7 °C.
Taken in the same sequence, the figures for GCGACAGTTCGC ((((....)))) were -17.4 kcal/mol and 47.7 °C.
For the sequence TTCGGGAAACCGAA (((((....))))), the folding enthalpy in series [1] is -18.8 kcal/mol. Besides, the Tm in series [2] was found to be 46.7 °C.
Regarding GTTCAGGGAAACCTGAGC (.(((((....))))).), in series [1], the folding enthalpy was -22.5 kcal/mol. Besides, in series [2], the Tm amounted to 46.6 °C.
Taken in the same sequence, the figures for CGGCGGCGGAAACGCCCG (((..(((....)))))) were -10.4 kcal/mol and 49.3 °C.
Taken in the same sequence, the figures for GCAGTCGAAAGACTGTGC ((((((....)))..))) were -18.3 kcal/mol and 55.3 °C.
In the case of GGCTGTCCGAAAGGAGCC (((..(((....)))))), the folding enthalpy in series [1] was -25.1 kcal/mol. Also, in series [2], the Tm was 47.4 °C.
For the sequence GCGATCGAAAGATCACGC ((((((....)))..))), the folding enthalpy in series [1] was -21.7 kcal/mol. Besides, the Tm in series [2] was 48.2 °C.
On the same counts, the results for GAGAAAGCGAAAGCTCTC (((..(((....)))))) are -14.6 kcal/mol and 40.2 °C.
With GGGAAGGGAAACCTTCTC (.(((((....))))).), the folding enthalpy in series [1] was -23.8 kcal/mol. Further, the Tm in series [2] was found to be 46.6 °C.
For GTCATCGAAAGATAGAC ((((((....))).))), the folding enthalpy in series [1] was -24.6 kcal/mol. The Tm in series [2] was found to be 39.7 °C.
On the same counts, the results for GATCCTTTTAGGATC ((((((...)))))) are -28.8 kcal/mol and 58.9 °C.
Taken in the same sequence, the figures for CGCCACGGAAACGTAGCG (((.(((....))).))) were -37.7 kcal/mol and 50.1 °C.
With GCCACCCCGAAAGGGGGC (((..(((....)))))), the folding enthalpy in series [1] was -11.4 kcal/mol. For the same sequence, the Tm in series [2] stood at 55.8 °C.
Turning to GAAGCAGGAAACTACTTC ((((.((....)).)))), the folding enthalpy in series [1] was -19 kcal/mol. Besides, in series [2], the Tm was found to be 31.7 °C.
With GCGATGATCGC ((((...)))), the folding enthalpy in series [1] is -22.3 kcal/mol. For the same sequence, the Tm in series [2] came out at 46 °C.
On the same counts, the results for GCGTTCGAAAGAAAACGC ((((((....)))..))) are -27.3 kcal/mol and 49 °C.
On the same counts, the results for GATCAAATATTTGATC ((((((....)))))) are -48.2 kcal/mol and 47.1 °C.
On the same counts, the results for GTGTGCGAAAGCAATCAC ((((((....)))..))) are -16.1 kcal/mol and 39.9 °C.
On to GCGGCAGACCGC ((((....)))), for which, in series [1], the folding enthalpy is -23.2 kcal/mol. In addition, in series [2], the Tm came out at 56.2 °C.
Taken in the same sequence, the figures for GGAGTATCGAAAGATTCC (((..(((....)))))) were -13.1 kcal/mol and 26.6 °C.
On the same counts, the results for GGGAACCGAAAGGTGCCC (((.(((....))).))) are -41.4 kcal/mol and 64.3 °C.
As to TTCATGAAAATGAA (((((....))))), in series [1], the folding enthalpy was -9.75 kcal/mol. For the same sequence, the Tm in series [2] was found to be 28.9 °C.
For GTGAGACCGAAAGGTCAC (((..(((....)))))), in series [1], the folding enthalpy was -16.1 kcal/mol. Also, the Tm in series [2] was 50.4 °C.
Taken in the same sequence, the figures for GCAAGGCGAAAGCCCTGC (((.(((....))).))) were -31.3 kcal/mol and 50.7 °C.
As to GATCCCCCTAGGGATC ((((((....)))))), the folding enthalpy in series [1] was -32.6 kcal/mol. In series [2], the Tm was determined as 61.3 °C.
Taken in the same sequence, the figures for CGCACGCGGAAACGCGCG (((..(((....)))))) were -9.61 kcal/mol and 57 °C.
On the same counts, the results for GATCTGCCCCCAGATC ((((((....)))))) are -34.5 kcal/mol and 48.3 °C.
On the same counts, the results for GAGGAAGGAAACCTCCTC (((((.(....).))))) are -25.9 kcal/mol and 36.6 °C.
